ChEMBL document CHEMBL3227986, “Design of species- or isozyme-specific enzyme inhibitors. 1. Effect of thymidine substituents on affinity for the thymidine site of hamster cytoplasmic thymidine kinase” (J Med Chem, 1979)
One block for each compound: values may come before it. Calls of active or inactive are those of the source. No cut-off for these calls is given here.

How the values were obtained:
[1] = target: T1, Thymidine kinase, cytosolic (Cricetulus griseus) (UniProt P09768); assay: Inhibition of thymidine kinase in BHK21 (C13) cells using thymidine as substrate assessed as formation of TMP at 14.4 mM; assay type: cell-based; conditions: Mesocricetus auratus
T1 sequence (whole entry): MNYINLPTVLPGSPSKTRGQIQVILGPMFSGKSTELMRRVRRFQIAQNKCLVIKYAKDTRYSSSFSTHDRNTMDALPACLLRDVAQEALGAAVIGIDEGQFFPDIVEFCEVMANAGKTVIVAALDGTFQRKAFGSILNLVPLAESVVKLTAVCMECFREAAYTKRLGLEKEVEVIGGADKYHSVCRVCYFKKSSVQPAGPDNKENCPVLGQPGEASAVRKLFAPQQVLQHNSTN
How it was run: (§1)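 BHK21(C13) 100000g supernatant in Tris-HCl 0.05 M pH 8.0, ATP 5 mM, MgCl2 2.5 mM, [14C]thymidine 3.6 μM, 10 min at 37 °C. Reaction stopped by boiling; [14C]TMP bound to DEAE-cellulose disks and counted by liquid scintillation, corrected for unincubated blanks.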

[2] = target: T1, Thymidine kinase, cytosolic (Cricetulus griseus); assay: Inhibition of thymidine kinase in BHK21 (C13) cells using thymidine as substrate assessed as formation of TMP at 7.2 mM; assay type: cell-based; conditions: Mesocricetus auratus; how it was run: as §1
[3] = target: T2, Thymidine kinase 2, mitochondrial (Homo sapiens) (UniProt O00142); assay: Inhibition of human mitochondrial thymidine kinase using [14C]thymidine at 0.19 mM after 10 mins by liquid scintillation spectrometer analysis relative to control in presence of Mg2+
T2 sequence (whole entry): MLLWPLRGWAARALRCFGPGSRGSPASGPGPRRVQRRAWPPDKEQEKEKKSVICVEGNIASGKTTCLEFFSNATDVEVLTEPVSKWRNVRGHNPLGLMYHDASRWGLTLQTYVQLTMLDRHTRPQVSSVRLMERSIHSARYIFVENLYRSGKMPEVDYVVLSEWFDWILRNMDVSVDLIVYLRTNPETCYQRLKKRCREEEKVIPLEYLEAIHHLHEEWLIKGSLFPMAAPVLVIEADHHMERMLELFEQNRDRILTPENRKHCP

[4] = target: T1, Thymidine kinase, cytosolic (Cricetulus griseus); assay: Inhibition of thymidine kinase in BHK21 (C13) cells using thymidine as substrate assessed as formation of TMP at 1.4 mM; assay type: cell-based; conditions: Mesocricetus auratus; how it was run: as §1
[5] = target: T1, Thymidine kinase, cytosolic (Cricetulus griseus); assay: Inhibition of thymidine kinase in BHK21 (C13) cells using thymidine as substrate assessed as formation of TMP at […]; assay type: cell-based; conditions: Mesocricetus auratus
[6] = target: T1, Thymidine kinase, cytosolic (Cricetulus griseus); assay: Inhibition of thymidine kinase in BHK21 (C13) cells using thymidine as substrate assessed as formation of TMP at 6.8 mM; assay type: cell-based; conditions: Mesocricetus auratus; how it was run: as §1
[7] = target: T1, Thymidine kinase, cytosolic (Cricetulus griseus); assay: Inhibition of thymidine kinase in BHK21 (C13) cells using thymidine as substrate assessed as formation of TMP at 3.4 mM; assay type: cell-based; conditions: Mesocricetus auratus; how it was run: as §1
[8] = target: T1, Thymidine kinase, cytosolic (Cricetulus griseus); assay: Inhibition of thymidine kinase in BHK21 (C13) cells using thymidine as substrate assessed as formation of TMP at 6.6 mM; assay type: cell-based; conditions: Mesocricetus auratus; how it was run: as §1
[9] = target: T1, Thymidine kinase, cytosolic (Cricetulus griseus); assay: Inhibition of thymidine kinase in BHK21 (C13) cells using thymidine as substrate assessed as formation of TMP at 13.2 mM; assay type: cell-based; conditions: Mesocricetus auratus; how it was run: as §1
[10] = target: T1, Thymidine kinase, cytosolic (Cricetulus griseus); assay: Inhibition of thymidine kinase in BHK21 (C13) cells using thymidine as substrate assessed as formation of TMP at 0.28 mM; assay type: cell-based; conditions: Mesocricetus auratus; how it was run: as §1
[11] = target: T1, Thymidine kinase, cytosolic (Cricetulus griseus); assay: Activity at thymidine kinase in BHK21 (C13) cells at 60 uM after 30 mins relative to thymidine; assay type: cell-based; conditions: Mesocricetus auratus
How it was run: (§2)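 Radiolabeled thymidine or 2'-deoxyuridine derivatives tested as substrates: 40 μL BHK21(C13) 100000g supernatant, Tris-HCl 0.05 M pH 8.0, ATP 5 mM, MgCl2 2.5 mM, no thymidine, 30 min at 37 °C. Products separated by paper electrophoresis in 0.05 M triethylammonium bicarbonate pH 7.6; radioactivity counted in the TMP region.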

[12] = target: T1, Thymidine kinase, cytosolic (Cricetulus griseus); assay: Inhibition of thymidine kinase in BHK21 (C13) cells using [14C]thymidine at 100 to 200 uM after 10 mins by liquid scintillation spectrometer analysis relative to control in presence of Mg2+; assay type: cell-based; conditions: Mesocricetus auratus
[13] = target: T1, Thymidine kinase, cytosolic (Cricetulus griseus); assay: Activity at thymidine kinase in BHK21 (C13) cells at 400 uM after 30 mins relative to thymidine; assay type: cell-based; conditions: Mesocricetus auratus; how it was run: as §2
[14] = target: T1, Thymidine kinase, cytosolic (Cricetulus griseus); assay: Inhibition of thymidine kinase in BHK21 (C13) cells using thymidine as substrate assessed as formation of TMP at 5 mM; assay type: cell-based; conditions: Mesocricetus auratus; how it was run: as §1
[15] = target: T1, Thymidine kinase, cytosolic (Cricetulus griseus); assay: Inhibition of thymidine kinase in BHK21 (C13) cells using thymidine as substrate assessed as formation of TMP at 10 mM; assay type: cell-based; conditions: Mesocricetus auratus; how it was run: as §1
[16] = target: T2, Thymidine kinase 2, mitochondrial (Homo sapiens); assay: Effect on human mitochondrial thymidine kinase using [14C]thymidine at 2 mM after 10 mins by liquid scintillation spectrometer analysis relative to control in presence of Mg2+
[17] = target: T3, Thymidine kinase, cytosolic (Homo sapiens) (UniProt P04183); assay: Effect on human cytoplasmic thymidine kinase using [14C]thymidine at 2 mM after 10 mins by liquid scintillation spectrometer analysis relative to control in presence of Mg2+
T3 sequence (whole entry): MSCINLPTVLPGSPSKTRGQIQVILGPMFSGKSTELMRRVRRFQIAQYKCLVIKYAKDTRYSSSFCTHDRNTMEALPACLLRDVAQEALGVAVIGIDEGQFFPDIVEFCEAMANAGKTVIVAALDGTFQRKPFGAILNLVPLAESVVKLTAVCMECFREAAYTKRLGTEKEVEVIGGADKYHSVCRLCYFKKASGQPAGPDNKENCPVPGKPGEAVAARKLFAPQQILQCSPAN

[18] = target: T1, Thymidine kinase, cytosolic (Cricetulus griseus); assay: Effect on thymidine kinase in BHK21 (C13) cells using [14C]thymidine at 5 mM after 10 mins by liquid scintillation spectrometer analysis relative to control in presence of Mg2+; assay type: cell-based; conditions: Mesocricetus auratus
How it was run: (§3)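 BHK21(C13) high-speed supernatant, 10 min at 37 °C, [14C]TMP on DEAE-cellulose disks, scintillation counting. Phosphate donors (nucleoside triphosphates 5 mM, giving 2.5 mM Mg2+ triphosphates) tested with 14.4 μM [14C]thymidine. Inhibitor assays used 0.19 mM [14C]thymidine: 5-iodo nucleosides at 0.19 mM with saturating Mg2+-ATP, or dCTP 5 mM with ATP 5 mM and MgCl2 7.5 mM.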

[19] = target: T1, Thymidine kinase, cytosolic (Cricetulus griseus); assay: Inhibition of thymidine kinase in BHK21 (C13) cells using thymidine as substrate assessed as formation of TMP at 0.2 mM; assay type: cell-based; conditions: Mesocricetus auratus; how it was run: as §1
[20] = target: T1, Thymidine kinase, cytosolic (Cricetulus griseus); assay: Inhibition of thymidine kinase in BHK21 (C13) cells using thymidine as substrate assessed as formation of TMP at 0.1 mM; assay type: cell-based; conditions: Mesocricetus auratus; how it was run: as §1
[21] = target: T4, Thymidine kinase, cytosolic (Mus musculus, UniProt P04184); assay: Competitive inhibition of thymidine kinase in mouse Ehrlich's ascites cells
T4 sequence (P04184 whole entry): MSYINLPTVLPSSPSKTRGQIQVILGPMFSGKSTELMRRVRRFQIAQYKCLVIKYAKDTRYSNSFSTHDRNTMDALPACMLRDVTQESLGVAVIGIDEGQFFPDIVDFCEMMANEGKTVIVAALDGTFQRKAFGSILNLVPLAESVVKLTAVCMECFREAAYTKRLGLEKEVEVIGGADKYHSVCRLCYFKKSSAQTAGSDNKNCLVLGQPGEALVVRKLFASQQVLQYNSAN

[22] = target: T1, Thymidine kinase, cytosolic (Cricetulus griseus); assay: Inhibition of thymidine kinase in BHK21 (C13) cells using [14C]thymidine after 10 mins by liquid scintillation spectrometer analysis relative to control in presence of Mg2+; assay type: cell-based; conditions: Mesocricetus auratus; how it was run: as §3
[23] = target: T3, Thymidine kinase, cytosolic (Homo sapiens); assay: Inhibition of human cytoplasmic thymidine kinase using [14C]thymidine after 10 mins by liquid scintillation spectrometer analysis relative to control in presence of Mg2+
[24] = target: T2, Thymidine kinase 2, mitochondrial (Homo sapiens); assay: Inhibition of human mitochondrial thymidine kinase using [14C]thymidine after 10 mins by liquid scintillation spectrometer analysis relative to control in presence of Mg2+

Structure (SMILES): CC[S+]([O-])C[C@H]1O[C@@H](n2cc(C)c(=O)[nH]c2=O)C[C@@H]1O (stereo partly specified)
inhibition [4]: 13%
inhibition [5]: 30%

Structure (SMILES): CCCC(=O)NC[C@H]1O[C@@H](n2cc(C)c(=O)[nH]c2=O)C[C@@H]1O
inhibition [8]: 38%
inhibition [9]: 77%

Structure (SMILES): CCS[C@H]1C[C@H](n2cc(C)c(=O)[nH]c2=O)O[C@@H]1CO
inhibition [4]: 60%
inhibition [10]: 31%

Structure (SMILES): CC(=O)NCCCC(=O)Nc1cn([C@H]2C[C@H](O)[C@@H](CO)O2)c(=O)[nH]c1=O
Activity [11]: < 0.25%

Structure (SMILES): CCC(=O)NCC(OP(=O)(O)OP(=O)(O)OP(=O)(O)O)[C@H]1O[C@@H](n2cc(C)c(=O)[nH]c2=O)C[C@@H]1O (single isomer, unassigned; more polar)
inhibition [12]: Active

Structure (SMILES): CC(=O)NCC(O)[C@H]1O[C@@H](n2cc(C)c(=O)[nH]c2=O)C[C@@H]1O (stereo in doubt; [14C]4a)
Activity [13]: inactive

Structure (SMILES): Nc1ncnc2c1ncn2[C@H]1C[C@H](O)[C@@H](COP(=O)(O)OP(=O)(O)OP(=O)(O)O)O1
Activity [16]: 56%
Activity [17]: 108%
Activity [18]: 107%

Structure (SMILES): CCOC1N([C@H]2C[C@H](O)[C@@H](CO)O2)C(=O)NC(=O)C1(C)Br (single isomer, unassigned)
Ki [21]: 24 µM

Next, values leading:

inhibition [1]: 45%
inhibition [2]: 24%
Structure (SMILES): CCn1c(=O)ccn([C@H]2C[C@H](O)[C@@H](CO)O2)c1=O

inhibition [3]: 64%
Structure (SMILES): Nc1nc(=O)n([C@H]2C[C@H](O)[C@@H](CO)O2)cc1I

inhibition [6]: 25%
inhibition [7]: 13%
Structure (SMILES): CCNc1cn([C@H]2C[C@H](O)[C@@H](CO)O2)c(=O)[nH]c1=O

inhibition [14]: 24%
inhibition [15]: 38%
Structure (SMILES): CCNc1ccn([C@H]2C[C@H](O)[C@@H](CO)O2)c(=O)n1

inhibition [19]: 26%
inhibition [20]: 13%
Structure (SMILES): CCn1c(=O)c(C)cn([C@H]2C[C@H](O)[C@@H](CO)O2)c1=O

inhibition [22]: 27%
inhibition [23]: 15%
inhibition [24]: 82%
Structure (SMILES): Nc1ccn([C@H]2C[C@H](O)[C@@H](COP(=O)(O)OP(=O)(O)OP(=O)(O)O)O2)c(=O)n1

Ki [21]: 24 µM
Structure (SMILES): CCOC1N([C@H]2C[C@H](O)[C@@H](CO)O2)C(=O)NC(=O)C1(C)Br (single isomer, unassigned; more polar)
